# Compound activity as filed in PubChem BioAssay.
# In the library only some 3.5% were active in any assay of this set; here they are far more common.
# RGS4 block – inhibitors of human RGS4. P49798. HEK293 M3R/RGS4 inducible, Fluo-4 calcium flux; active compounds read high; triggered by carbachol at its EC20. B-score at 10 µM. 310,000 compounds, 0.45% hits. AID 463165;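 active means B-score, a plate-corrected calcium signal, over three deviations above library mean, with baseline fluorescence within five deviations of library mean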;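 further: RGS4 expression induced by doxycycline in cells with stable M3 receptor; B-score is computed from the integrated fluorescence ratio over baseline after carbachol; higher B-score means a larger calcium signal and so more RGS4 inhibition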
# Target sequence (P49798 whole entry, looked up): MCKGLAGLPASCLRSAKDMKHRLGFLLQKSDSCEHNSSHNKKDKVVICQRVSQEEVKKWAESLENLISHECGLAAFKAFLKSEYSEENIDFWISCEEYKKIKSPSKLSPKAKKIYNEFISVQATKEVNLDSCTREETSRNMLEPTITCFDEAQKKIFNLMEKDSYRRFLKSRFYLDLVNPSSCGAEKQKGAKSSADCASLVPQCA
# MrgX1 allo act – human MrgX1 positive allosteric modulation, primary screen. 310,000 compounds, 0.63% hits. MrgX1-HEK293, Fluo-4 calcium flux, FDSS; active compounds read high. Q96LB2. B-score at 10 µM;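 active means plate-corrected calcium response at least 3 library SD above typical, normal starting fluorescence, not activating the receptor alone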;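 further: compound read alongside a low EC10 to EC30 dose of BAM8-22 agonist; peak minus trough fluorescence over baseline measured at the second addition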
# Target sequence (Q96LB2 whole entry, looked up): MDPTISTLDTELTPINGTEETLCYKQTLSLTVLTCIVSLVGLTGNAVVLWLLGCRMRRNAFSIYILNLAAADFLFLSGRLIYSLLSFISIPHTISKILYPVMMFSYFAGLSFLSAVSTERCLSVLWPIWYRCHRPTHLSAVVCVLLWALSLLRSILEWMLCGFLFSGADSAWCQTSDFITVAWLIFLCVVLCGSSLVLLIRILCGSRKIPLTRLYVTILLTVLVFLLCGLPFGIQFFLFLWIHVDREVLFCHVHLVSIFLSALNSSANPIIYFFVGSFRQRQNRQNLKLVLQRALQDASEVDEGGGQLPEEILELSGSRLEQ
# MrgX1 antagonist – antagonists of human MrgX1 receptor | 310,000 compounds, 1.3% hits | AID 588676 | Q96LB2 | MRGX1-HEK293 calcium flux, Fluo-4, BAM8-22 antagonism; active compounds read low | B-score at 10 µM;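 active means calcium-response B-score plate-corrected more than 3 library SD below zero, starting fluorescence within 5 deviations, no agonist response on first addition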;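 further: peak minus trough fluorescence over baseline after final BAM8-22 challenge near maximal dose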
# RGS4 pot – RGS4 potentiation or activation | B-score at 10 µM | 310,000 compounds, 0.92% hits | HEK293 M3R/inducible RGS4, carbachol calcium flux Fluo4; active compounds read low;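 active means B-score of the integrated calcium signal more than 4 SD below the library mean, with starting fluorescence not abnormally high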;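 further: negative B-score means reduced calcium response which marks RGS4 activation or potentiation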
#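 Also added: carbachol at ECmax as muscarinic agonist stimulus; Assay system: HEK293 cells with stable M3R and inducible RGS4; Timing: overnight RGS4 induction, 30 min dye load 37 °C, 20 min compound RT; Measured by: Fluo4-AM (2 µM) calcium-flux fluorescence, kinetic read.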
# MrgX1 ag – activates human MrgX1 receptor signaling; MrgX1-HEK293 cells, Fluo-4 calcium fluorescence, agonist mode; active compounds read high; Q96LB2; AID 588627; B-score at 10 µM; 310,000 compounds, 0.44% hits;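 active means calcium response B-score plate-corrected fluorescence ratio at least 3 library SD, with starting fluorescence B-score inside 5 SD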
#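 System: HEK293 cells stably expressing human MrgX1 receptor; Dosing: test compound in the initial addition of three; Schedule: overnight plating, then 30 min 37 °C plus 30 min room-temperature dye loading; Detection: kinetic calcium dye fluorescence, Fluo-4 NW; Controls: per-plate positive and negative controls for Z′ factor.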
# MrgX1 ant reconf – human MrgX1 receptor antagonism, re-confirmation screen. MrgX1-HEK293, BAM8-22 calcium flux, Fluo-4; active compounds read low. shares compounds with MrgX1 antagonist. remaining BAM8-22 calcium response % of control (active compounds read low), % at 10 µM. 2,300 compounds, 19% hits;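 active means remaining agonist calcium response no higher than 100% minus 3 SD of agonist-only control wells, with starting fluorescence near control levels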;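 further: agonist BAM8-22 given at a near maximal EC90 to ECmax level; peak minus minimum fluorescence divided by baseline after agonist addition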
# HEK293 Ca flux – activity in parental HEK293 cells lacking MrgX1; AID 624111; fluorescence ratio F(max-min)/F0 at 10 µM; shares compounds with MrgX1 antagonist; Fluo-4 calcium fluorescence, FDSS; 4,000 compounds, 2% hits;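 active means duplicate-averaged calcium fluorescence ratio at least three times the standard deviation of buffer wells, a nonspecific response in parental cells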
# HEK293 Ca counter – MrgX1 allosteric activator counter-screen hit in parental HEK293 cells; shares compounds with MrgX1 antagonist; parental HEK293 calcium flux, Fluo-4 fluorescence ratio; active compounds read high; fluorescence ratio F(max-min)/F0 at 10 µM; 4,000 compounds, 0.4% hits; AID 624114;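 active means calcium fluorescence ratio, averaged over duplicates, at least 3 SD of the buffer-well ratio, meaning a nonspecific response in receptor-free cells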;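 further: untransfected parental HEK293 lacking MrgX1 used as counterscreen for MrgX1 allosteric activators; fluorescence change taken during the second addition on a kinetic imager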
# HEK293 Ca cntr2 – counter-screen for MrgX1 activators: effect in parental HEK293 cells; shares compounds with MrgX1 antagonist; 4,000 compounds, 8.7% hits; Fluo-4 calcium fluorescence (FDSS); active compounds read high; AID 624115; fluorescence ratio F(max-min)/F0 at 10 µM;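 active means calcium fluorescence ratio at least three times the spread of buffer wells, meaning a non-specific response in parental cells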
# The depositor's hits bear a star; i = inactive; nt = not tested or not shown.
SMILES,RGS4 block,MrgX1 allo act,MrgX1 antagonist,RGS4 pot,MrgX1 ag,MrgX1 ant reconf,HEK293 Ca flux,HEK293 Ca counter,HEK293 Ca cntr2
O=C(c1ccc(F)cc1)c1ccc(CN2C(=O)c3ccccc3C2=O)o1,i,i,i,i,i,nt,nt,nt,nt
COc1cc(C=C2C(=O)OC(c3ccccc3)OC2=O)cc(Br)c1O (centres undefined),i,i,i,i,i,nt,nt,nt,nt
Cc1nc2cc(C)c(C)cc2s1,i,i,i,i,i,nt,nt,nt,nt
CCNc1ccc2noc3c2c1C(=O)c1ccccc1-3,i,i,-4.75*,i,i,i,0.579*,i,i
COc1ccc(-c2nnnn2CCc2ccccc2)cc1,i,i,i,i,i,nt,nt,nt,nt
CCCn1nnnc1SCC(=O)NCc1ccc(OC)cc1,i,i,-6.79*,i,i,i,i,i,i
N#Cc1cc2c(=O)n3ccccc3nc2n(Cc2ccco2)c1=NC(=O)c1ccco1,i,i,-4.79*,i,i,83.4%*,i,i,i
COCCCN1C(=O)c2[nH]nc(-c3ccccc3O)c2C1c1ccc(Cl)cc1 (centres undefined),i,i,-4.81*,i,i,i,i,i,i
O=C(O)CCC(=O)Nc1sc2c(c1C(=O)NCc1ccccc1)CCCC2,i,i,i,i,i,nt,nt,nt,nt
CC(C)(Cc1cc(CC(C)(C)C(=O)O)cc(C(C)(C)C)c1)C(=O)O,i,i,-7.55*,i,i,i,i,i,i
CC(=O)NCCC(=O)N1CCCC(N(C)CCc2ccccc2)C1 (centres undefined),i,i,i,i,i,nt,nt,nt,nt
Nc1nc(C23CC4CC(CC(Cl)(C4)C2)C3)cs1,i,i,i,i,i,nt,nt,nt,nt
CCN1/C(=C/c2ccc3ccccc3[n+]2CC)C=Cc2ccccc21,i,i,-13.4*,-9.21*,i,i,nt,nt,nt
CC1CN(C(=O)CS(=O)(=O)Cc2ccc(Cl)cc2)CC(C)O1 (centres undefined),i,i,-4.78*,i,i,i,i,i,i
OC(C#CCCN1CCCCC1)(c1ccccc1)c1ccccc1,i,i,i,i,i,nt,nt,nt,nt
Cc1ccc(NC(=O)Nc2cccnc2)cc1Cl,i,i,-4.74*,i,i,80.1%*,i,i,i
S=C(NCc1ccc(Cl)cc1Cl)NC1CCCCC1,i,i,-4.59*,i,i,59.6%*,i,i,i
Cc1cc(C)c(S(=O)(=O)NCC(=O)NCc2ccco2)c(C)c1,i,i,i,i,i,nt,nt,nt,nt
Cc1nc(NCc2ccccn2)c2c3c(sc2n1)CCCC3,i,i,-5.23*,i,i,i,i,i,i
Cc1cc(-c2csc3ncnc(N4CCN(C)CC4)c23)cc(C)c1C,i,i,-4.89*,i,i,i,i,i,i
Cc1cc(N2C(=O)C(O)=C(C(=O)c3cc4ccccc4o3)C2c2ccc(OC(C)C)cc2)no1 (centres undefined),i,i,i,i,i,nt,nt,nt,nt
O=S(=O)(NCCc1csc(-c2cccnc2)n1)c1ccc(Cl)s1,i,i,-4.86*,i,i,79.0%*,i,i,i
COc1ccc2[nH]cc(C=O)c2c1,i,i,i,i,i,nt,nt,nt,nt
O=[N+]([O-])c1cc2oc3c(c2c(C=NCc2ccccc2)c1O)CCCC3,i,i,i,i,i,nt,nt,nt,nt
O=C(c1cc(-c2ccccn2)nc2ccc(Br)cc12)N1CCc2ccccc2C1,i,nt,nt,i,nt,nt,nt,nt,nt
SMILES,RGS4 block,MrgX1 allo act,MrgX1 antagonist,RGS4 pot,MrgX1 ag,MrgX1 ant reconf,HEK293 Ca flux,HEK293 Ca counter,HEK293 Ca cntr2
CCc1nnc(SCC(=O)Nc2ccc(N3CCOCC3)cc2)n1C,i,i,-5.64*,i,i,i,i,i,i
CC1C[C@@]2(NC(=O)NC2=O)C(C)CN1C (some centres undefined),i,i,-5.5*,i,i,i,i,i,i
CC(=O)c1ccc(-c2ccc(C(=O)NCC(c3ccc(F)cc3)N3CCOCC3)o2)cc1 (centres undefined),i,i,-7.97*,i,i,60.4%*,i,i,i
Cc1nc(Cl)c(C#N)cc1-c1ccccc1,i,i,i,i,i,nt,nt,nt,nt
N#Cc1c(N2CCOCC2)nc(N2CCCCC2)c2c1CCN(C1CCCCC1)C2,i,i,i,i,i,nt,nt,nt,nt
COc1ccc(-n2nnnc2SCC(=O)c2cccc(OC)c2)cc1,i,i,-4.64*,i,i,i,i,i,i
Cc1ccc(S(=O)(=O)CCc2nc3ccccc3[nH]2)cc1C,i,i,-4.67*,i,i,i,i,i,i
CC1CN(c2nn3c(=O)c4ccccc4nc3c3ccccc23)CC(C)O1 (centres undefined),i,i,i,i,i,nt,nt,nt,nt
COC(=O)c1ccc(C(=O)OC)c(NC(=O)COC(=O)c2ccccc2OC)c1,i,i,-6.69*,i,i,83.6%*,i,i,i
Cc1ccc(Cc2cnc(N3C(=N)SC(c4ccccc4)C3=O)s2)cc1 (centres undefined),i,i,-5.23*,i,i,i,i,i,i
COc1ccc(/C(C)=N/NC(=O)c2ccccc2OCc2ccccc2)c(OC)c1,i,i,i,i,i,nt,nt,nt,nt
Cc1c(C(=O)N2CCc3ccccc3C2)oc2ccc(S(=O)(=O)N3CCCCCC3)cc12,i,i,i,i,i,nt,nt,nt,nt
Nc1ccc(C(=O)O)c(O)c1,i,i,i,i,i,nt,nt,nt,nt
O=C(CCC(=O)OCC(=O)c1cccc([N+](=O)[O-])c1)Nc1cccc(Cl)c1Cl,i,i,i,i,i,nt,nt,nt,nt
COc1cccc(NC(=O)C2C3C=CC4(O3)C2C(=O)N(C(C)C)C4C(=O)NC2CCCCC2C)c1 (centres undefined),i,i,i,i,i,nt,nt,nt,nt
